Measured values as given in article PMC11665275 (Organic & Biomolecular Chemistry, 2024).
Square brackets hold non-standard residues; d marks the D form. Ends that are not written are not given here. Orn = NCCC[C@H](N)C(=O)O; Dab = NCC[C@H](N)C(=O)O; Dap = NC[C@H](N)C(=O)O

Assay: Circular dichroism
Type: physicochemical
Conditions: CD, PBS pH 7.4 (aqueous), 200 μM peptide, 25 °C, from MRE at 222 nm
How it was run: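 Spectra taken at 25 °C in PBS (137 mM NaCl, 2.7 mM KCl, 10 mM Na2HPO4, 1.8 mM KH2PO4, pH 7.4) with 200 μM peptide in a 0.1 cm quartz cuvette. Scanned 195–260 nm at 5 nm min−1, 0.50 nm bandwidth, 16 s integration. A single scan was solvent-corrected and converted to MRE. Helicity was calculated using the number of residues in the potential helical region and an empirical end-effect correction.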

Row | % Helicity in PBS (value in parentheses) | Substance
1 | 0.9% | AMRL[Dab]KFF[Dab]DFILQRKK [5_2–9_2]
2 | 0.1% | AMRL[Orn]KFF[Dap]DFILQRKK [5_3–9_1]
